Measured values collected from several papers.
Protocols differ between the studies behind these lines.
Mode: inhibitor
MAPK14: Mitogen-activated protein kinase 14 (MAPK14, Homo sapiens, UniProt Q16539)

SMILES | target | assay | system | conditions | inhibition
COc1cccc2c(NCc3ccccc3)nc(-n3c(N)nc4ccccc43)nc12 | MAPK14 | target engagement in cells, chemoproteomics | – | 20 mM | 16.5%
COc1cc2ncnc(Nc3ccc(Oc4ccccc4)c(C)c3C)c2cc1OC | MAPK14 | enzyme activity | – | 1 µM | -3%
CCCCNc1ncc2c(-c3ccc(F)cc3)nn(C[C@H]3CC[C@H](N)CC3)c2n1 | MAPK14 | target engagement in cells, chemoproteomics | – | 20 mM | 60.6%
CN1CC(Oc2cnc(C#N)cc2-c2ccn3nc(NC(=O)C4CC4)cc3c2)C1 | MAPK14 | enzyme activity | – | 1 µM | -19%
CNc1cc(Oc2cc(C(=O)Nc3cc(N4CCN(C)CC4)cc(C(F)(F)F)c3)ccc2C)ncn1 | MAPK14 | target engagement in cells, chemoproteomics | Huh-7 | 1 µM | -29%
CC/C(=N\NC(=O)NCc1cccc(O)c1)c1ccc(O)c(C)c1O | MAPK14 | enzyme activity | – | 0.1 µM | -2.8%
COc1cc2ncnc(Nc3ccc(Oc4ccccc4)cc3C)c2cc1OC | MAPK14 | enzyme activity | – | 1 µM | 3%
CN(C)C1CCN(CC#Cc2nn(C3CCCC3)c3nc(NCc4ccccc4)ncc23)C1 (stereo not drawn) | MAPK14 | enzyme activity, FRET | – | 1 µM | 3%
CN(c1ncccc1CNc1nc(Nc2ccc3c(c2)CC(=O)N3)ncc1C(F)(F)F)S(C)(=O)=O | MAPK14 | enzyme activity | – | 1 µM | 0%
CCN(CC)CCNC(=O)c1c(C)[nH]c(/C=C2\C(=O)Nc3ccc(F)cc32)c1C | MAPK14 | enzyme activity | – | 10 µM | -1%
CCCS(=O)(=O)Nc1ccc(F)c(C(=O)c2c[nH]c3ncc(-c4ccc(Cl)cc4)cc23)c1F | MAPK14 | enzyme activity | – | 1 µM | < 10%
Cc1ccc(Nc2nccc(N(C)c3ccc4c(C)n(C)nc4c3)n2)cc1S(N)(=O)=O | Mitogen-activated protein kinase 14 (MAPK14, Homo sapiens, UniProt Q16539, T106M) | enzyme activity | – | 10 µM | 13%
O=C(CSc1nc2nccnc2c(=O)n1CCc1ccccc1)Nc1nccs1 | MAPK14 | enzyme activity | – | 10 µM | 3%
CNC(=O)c1cc(Oc2ccc(NC(=O)Nc3ccc(Cl)c(C(F)(F)F)c3)cc2)ccn1 | MAPK14 | enzyme activity | – | 0.3 µM | -9%
CS(=O)(=O)Nc1cccc(-c2csc(NC(=O)CSc3nc4nccnc4c(=O)n3CCc3ccccc3)n2)c1 | MAPK14 | enzyme activity | – | 10 µM | -1%
